# Measurements published in ChEMBL document CHEMBL3875171, “[1,2]Oxazolo[5,4-e]isoindoles as promising tubulin polymerization inhibitors” (Eur J Med Chem, 2016).
# Activity calls are given as the source filed them. The calls are words filed in the database; no cut-off is given here.
# Key:
# [1] = Cytotoxicity against human JR8 cells assessed as growth inhibition after 72 hrs by MTS assay; assay type: functional, cell-based; details: JR8, 72 h
# Outline: (§1)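 Log-phase cells seeded at 4500 cells/50 µL and grown 24 h, then exposed 72 h to 0.01-100 µM compound; vehicle controls 0.01% DMSO. MTS read-out at 490 nm, expressed as % of DMSO-treated cells. Eight replicates per condition, at least three independent repeats; IC50 read graphically from dose-response curves.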
# [2] = Cytotoxicity against human M14 cells assessed as growth inhibition after 72 hrs by MTS assay; assay type: functional, cell-based; details: M14, 72 h; outline: as §1
# [3] = Cytotoxicity against human MCF7 cells assessed as growth inhibition after 72 hrs by MTS assay; assay type: functional, cell-based; details: MCF7, 72 h; outline: as §1
# [4] = Cytotoxicity against human MDA-MB-231 cells assessed as growth inhibition after 72 hrs by MTS assay; assay type: functional, cell-based; details: MDA-MB-231, 72 h; outline: as §1
# [5] = Cytotoxicity against human PC3 cells assessed as growth inhibition after 72 hrs by MTS assay; assay type: functional, cell-based; details: PC-3, 72 h; outline: as §1
# [6] = Cytotoxicity against human DU145 cells assessed as growth inhibition after 72 hrs by MTS assay; assay type: functional, cell-based; details: DU-145, 72 h; outline: as §1
# [7] = Cytotoxicity against human STO cells assessed as growth inhibition after 72 hrs by MTS assay; assay type: functional, cell-based; outline: as §1
# [8] = Cytotoxicity against human MP8 cells assessed as growth inhibition after 72 hrs by MTS assay; assay type: functional, cell-based; details: MP8, 72 h; outline: as §1
# [9] = Cytotoxicity against human WI38 cells assessed as growth inhibition after 72 hrs by MTS assay; assay type: toxicity, cell-based, WI-38; outline: as §1
# [10] = Cytotoxicity against human MCF10A cells assessed as growth inhibition after 72 hrs by MTS assay; assay type: toxicity, cell-based, MCF-10A; outline: as §1
# [11] = Antitumor activity against human STO cells xenografted in nude mouse assessed as tumor growth inhibition at 5 mg/kg, ip administered once per seven days for 4 weeks starting from day 10 post cell inoculum; assay type: functional; details: read-out: TGI
# Outline: (§2)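 Female nude mice, 6-8 weeks old; 10^7 exponentially growing STO cells injected s.c. into right flank; eight mice per group. Compound in 10% DMSO/90% saline, 5 mg/kg i.p. q7dx4 from day 10 after inoculum. Tumor diameters measured weekly by caliper, TV = d2×D/2; TVI% = 100 − (mean TV treated/mean TV control × 100). Toxicity scored as body weight loss and lethality.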
# Mus musculus = assay: Toxicity in nude mouse xenografted with human STO cells assessed as body weight loss at 5 mg/kg, ip administered once per seven days for 4 weeks starting from day 10 post cell inoculum; assay type: organism-based; details: in vivo, 672 h; outline: as §2
# STO [12] = assay: Inhibition of alpha-tubulin polymerization in human STO cells assessed as increase in ratio of soluble to polymerized tubulin fraction at antiproliferative IC50 after 24 hrs by western blot analysis; assay type: cell-based
# MP8 [13] = assay: Inhibition of alpha-tubulin polymerization in human MP8 cells assessed as increase in ratio of soluble to polymerized tubulin fraction at antiproliferative IC50 after 24 hrs by western blot analysis; assay type: cell-based
# MP8 [14] = assay: Cell cycle arrest in human MP8 cells assessed as reduction G1 phase at antiproliferative IC50 after 48 to 72 hrs by propidium iodide staining based flow cytometry; assay type: functional
# Outline: (§3)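 STO or MP8 cells exposed 48 and 72 h to compound at IC50 or IC80 (72-h MTS values), controls 1% DMSO. Adherent plus floating cells fixed in 70% ethanol, stained 30 min at 4°C with propidium iodide 50 µg/mL, RNase, 0.05% NP-40 in PBS. ≥30000 events per flow cytometry sample; Modfit model for G1/S/G2/M percentages; mean of three independent experiments.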
# MP8 [15] = assay: Cell cycle arrest in human MP8 cells assessed as reduction G1 phase at antiproliferative IC80 after 48 to 72 hrs by propidium iodide staining based flow cytometry; assay type: functional; outline: as §3
# STO [16] = assay: Cell cycle arrest in human STO cells assessed as reduction G1 phase at antiproliferative IC50 after 48 to 72 hrs by propidium iodide staining based flow cytometry; assay type: functional; outline: as §3
# STO [17] = assay: Cell cycle arrest in human STO cells assessed as reduction G1 phase at antiproliferative IC80 after 48 to 72 hrs by propidium iodide staining based flow cytometry; assay type: functional; outline: as §3
# [18] = Cell cycle arrest in human STO cells assessed as mitotic cells at antiproliferative IC50 after 72 hrs by fluorescence microscopic analysis relative to control; assay type: functional
# [19] = Cell cycle arrest in human MP8 cells assessed as mitotic cells at antiproliferative IC50 after 72 hrs by fluorescence microscopic analysis relative to control; assay type: functional
# STO [20] = assay: Cell cycle arrest in human STO cells assessed as accumulation at G2/M phase at antiproliferative IC50 after 48 to 72 hrs by propidium iodide staining based flow cytometry; assay type: functional; outline: as §3
# MP8 [21] = assay: Cell cycle arrest in human MP8 cells assessed as accumulation at G2/M phase at antiproliferative IC50 after 48 to 72 hrs by propidium iodide staining based flow cytometry; assay type: functional; outline: as §3
# [22] = Displacement of [3H]colchicine from tubulin (unknown origin); parameters: species or system Homo sapiens
# [23] = Oral bioavailability in mouse; assay type: ADME, organism-based; details: in vivo
# [24] = Oral bioavailability in rat; assay type: ADME, organism-based; details: in vivo
# [25] = Oral bioavailability in dog; assay type: ADME, organism-based, Canis lupus familiaris; details: in vivo
# [26] = Oral bioavailability in monkey; assay type: ADME, organism-based, Macaca mulatta; details: rhesus monkey, in vivo
# [27] = Antitumor activity against mouse M5076 cells implanted in mouse assessed as increase in mouse life span at 100 mg/kg/day relative to control; assay type: functional
# [28] = Antitumor activity against mouse M5076 cells implanted in mouse assessed as delay in time to develop 1 g tumor volume at 100 mg/kg/day; assay type: functional
# [29] = Toxicity in mouse implanted with mouse M5076 cells; assay type: organism-based
# STO [30] = assay: Inhibition of alpha-tubulin polymerization in human STO cells assessed as increase in ratio of soluble to polymerized tubulin fraction at 2 nM after 24 hrs by western blot analysis; assay type: cell-based
# MP8 [31] = assay: Inhibition of alpha-tubulin polymerization in human MP8 cells assessed as increase in ratio of soluble to polymerized tubulin fraction at 13 nM after 24 hrs by western blot analysis; assay type: cell-based
Compound,IC50 [1] [µM],IC50 [2] [µM],IC50 [3] [µM],IC50 [4] [µM],IC50 [5] [µM],IC50 [6] [µM],IC50 [7] [µM],IC50 [8] [µM],IC50 at 72 h [9] [µM],IC50 at 72 h [10] [µM],other results
COc1cc(Cn2cc3c(c2)-c2oncc2CC3)cc(OC)c1,0.23,0.31,0.33,0.32,0.27,0.31,0.06,0.07,> 100,> 100,inhibition in vivo at 5 mg/kg [11]: 51%; Activity (Mus musculus): Non-Toxic; inhibition (STO [12]): Active; inhibition (MP8 [13]): Active; Activity (MP8 [14]): Active; Activity (MP8 [15]): Active; Activity (STO [16]): Active; Activity (STO [17]): Active; Activity [18]: 35 - 70%; Activity [19]: 35 - 70%
CC(=O)O[C@H]1C(=O)[C@@]2(C)[C@H]([C@H](OC(=O)c3ccccc3)[C@]3(O)C[C@H](OC(=O)[C@H](O)[C@@H](NC(=O)c4ccccc4)c4ccccc4)C(C)=C1C3(C)C)[C@]1(OC(C)=O)CO[C@@H]1C[C@@H]2O [PACLITAXEL],,,,,,,,,,,Activity (STO [20]): Active; Activity (MP8 [21]): Active; Activity [18]: 35 - 70%; Activity [19]: 35 - 70%
COc1ccc(OC)c(Cn2cc3c(c2)-c2oncc2CC3)c1,19.2,16.8,15.2,19.6,23.7,19.5,> 100,> 100,> 100,> 100,
Cn1cc2c(c1)-c1oncc1CC2,58.4,65.8,86.6,55.4,77.1,69.3,28.1,26.7,,,
COc1ccc(-n2cc3c(c2)-c2oncc2CC3)cc1,61.6,58.5,79.6,57.5,79.9,81.1,25.5,21.2,,,
COc1ccc(Cn2cc3c(c2)-c2oncc2CC3)cc1OC,0.85,0.96,1.03,0.88,0.79,0.87,0.64,0.51,> 100,> 100,
c1ccc(Cn2cc3c(c2)-c2oncc2CC3)cc1,5.14,6.88,11.3,19.6,13.5,15.2,0.79,0.69,> 100,> 100,
Cc1c2c(cn1C)CCc1cnoc1-2,> 100,> 100,> 100,> 100,> 100,> 100,> 100,> 100,,,
COc1ccccc1Cn1cc2c(c1)-c1oncc1CC2,16.2,20.5,19.4,14.4,18.6,17.5,0.79,1.52,> 100,> 100,
Cc1c2c(cn1Cc1ccccc1)CCc1cnoc1-2,> 100,> 100,> 100,> 100,> 100,> 100,> 100,> 100,,,
CCOC(=O)c1c2c(c(C)n1C)-c1oncc1CC2,> 100,> 100,> 100,> 100,> 100,> 100,> 100,> 100,,,
CCOC(=O)c1c2c(c(C)n1Cc1ccccc1)-c1oncc1CC2,> 100,> 100,> 100,> 100,> 100,> 100,> 100,> 100,,,
COc1cccc(Cn2cc3c(c2)-c2oncc2CC3)c1,0.96,1.02,1.17,0.85,0.96,1.37,0.46,0.51,> 100,> 100,
COc1cc([C@H]2CN=C(c3ccc4c(ccn4C)c3)O2)cc(OC)c1OC,,,,,,,,,,,Ki [22]: 0.65 µM; bioavailability [23]: 6.5 to 18.6%; bioavailability [24]: 6.5 to 18.6%; bioavailability [25]: 6.5 to 18.6%; bioavailability [26]: 6.5 to 18.6%; Activity [27]: 206%; Time [28]: 28 days; MTD [29]: 100 mg/kg/day
COc1ccc(Cn2cc3c(c2)-c2oncc2CC3)cc1,9.15,12.5,7.89,15.6,18.6,15.2,> 100,> 100,> 100,> 100,
CCC1=C[C@@H]2CN(C1)Cc1c([nH]c3ccccc13)[C@@](C(=O)OC)(c1cc3c(cc1OC)N(C)[C@H]1[C@@](O)(C(=O)OC)[C@H](OC(C)=O)[C@]4(CC)C=CCN5CC[C@]31[C@@H]54)C2 [VINORELBINE],,,,,,,,,,,inhibition (STO [30]): Active; inhibition (MP8 [31]): Active; Activity (STO [20]): Active; Activity (MP8 [21]): Active; Activity [18]: 35 - 70%; Activity [19]: 35 - 70%
Cc1ccc(Cn2cc3c(c2)-c2oncc2CC3)cc1,> 100,> 100,> 100,> 100,> 100,> 100,> 100,> 100,,,
c1ccc(-n2cc3c(c2)-c2oncc2CC3)cc1,59.6,63.4,81.2,68.4,70.5,76.4,29.5,25.3,,,
COc1cccc(Cn2cc3c(c2)-c2oncc2CC3)c1OC,> 100,> 100,> 100,> 100,> 100,> 100,> 100,> 100,,,
COc1cc(Cn2cc3c(c2)-c2oncc2CC3)cc(OC)c1OC,0.63,0.89,0.92,0.75,0.87,0.99,0.62,0.73,> 100,> 100,
CCOC(=O)c1c2c(c(C)n1Cc1ccc(OC)cc1)-c1oncc1CC2,> 100,> 100,> 100,> 100,> 100,> 100,> 100,> 100,,,
